From ChEMBL document CHEMBL3097988, “Synthesis and characterization of new N-(4-(4-chloro-1H-imidazol-1-yl)-3-methoxyphenyl)amide/sulfonamide derivatives as possible antimicrobial and antitubercular agents” (2014)
≈ marks a conversion by molar mass, not a printed value.

What follows are molecules tested on Mycobacterium tuberculosis (assay: Antimicrobial activity against multi drug-resistant Mycobacterium tuberculosis after 7 days by resazurin assay). Settings: 168 h.
Type: functional
Procedure, shortened: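 Resazurin microtitre assay. Cultures were grown in Middlebrook 7H9 with 10% OADC and added to fresh medium in 96-well plates. Test compounds came from 2 mg/mL DMF stocks, with DMF-only controls. Plates were incubated 7 days at 37 °C, then resazurin was added and read after 1 h at 37 °C. MIC was the lowest concentration preventing the blue-to-pink change.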

Compound | MIC [µg/mL]
COc1cc(NS(=O)(=O)C2(c3ccc(Cl)cc3)CC2)ccc1-n1cnc(Cl)c1 | > 50
COc1cc(NS(=O)(=O)c2ccccc2)ccc1-n1cnc(Cl)c1 | 25 (≈ 68.7 µM)
COc1ccc(S(=O)(=O)Nc2ccc(-n3cnc(Cl)c3)c(OC)c2)cc1OC | > 50
COc1cc(NS(=O)(=O)c2ccc([N+](=O)[O-])cc2)ccc1-n1cnc(Cl)c1 | 6.25 (≈ 15.3 µM)
COc1cc(NS(=O)(=O)c2cccc(C(C)C#N)c2)ccc1-n1cnc(Cl)c1 (centres undefined) | 25 (≈ 60 µM)
COc1cc(NC(=O)c2ccccc2)ccc1-n1cnc(Cl)c1 | 25 (≈ 76.3 µM)
COc1cc(NC(=O)c2ccc([N+](=O)[O-])cc2)ccc1-n1cnc(Cl)c1 | > 50
COc1cc(NC(=O)c2cccc(C(C)C#N)c2)ccc1-n1cnc(Cl)c1 (centres undefined) | > 50
COc1cc(NS(=O)(=O)c2ccc(Cl)cc2Cl)ccc1-n1cnc(Cl)c1 | > 50
COc1cc(NS(=O)(=O)Cc2cccc(C(F)(F)F)c2)ccc1-n1cnc(Cl)c1 | > 50
COc1cc(NS(=O)(=O)c2ccco2)ccc1-n1cnc(Cl)c1 | 25 (≈ 70.7 µM)
COc1cc(NS(=O)(=O)c2cc(F)cc(C(F)(F)F)c2)ccc1-n1cnc(Cl)c1 | 6.25 (≈ 13.9 µM)
COc1cc(NS(=O)(=O)c2ccc(C(F)(F)F)cc2)ccc1-n1cnc(Cl)c1 | 6.25 (≈ 14.5 µM)
COc1cc(NS(=O)(=O)c2cccc([N+](=O)[O-])c2Cl)ccc1-n1cnc(Cl)c1 | 25 (≈ 56.4 µM)
COc1cc(NS(=O)(=O)c2c(F)ccc(C(F)(F)F)c2Cl)ccc1-n1cnc(Cl)c1 | 6.25 (≈ 12.9 µM)
COc1cc(F)c(S(=O)(=O)Nc2ccc(-n3cnc(Cl)c3)c(OC)c2)c(C(F)(F)F)c1 | 25 (≈ 52.1 µM)
COc1cc(NS(=O)(=O)c2cccs2)ccc1-n1cnc(Cl)c1 | > 50
COc1cc(NC(=O)c2ccc(Cl)cc2Cl)ccc1-n1cnc(Cl)c1 | 25 (≈ 63 µM)
COc1cc(NC(=O)Cc2cccc(C(F)(F)F)c2)ccc1-n1cnc(Cl)c1 | > 50
COc1cc(NC(=O)c2ccco2)ccc1-n1cnc(Cl)c1 | > 50
COc1cc(NC(=O)c2cc(F)cc(C(F)(F)F)c2)ccc1-n1cnc(Cl)c1 | > 50
COc1cc(NC(=O)c2ccc(C(F)(F)F)cc2)ccc1-n1cnc(Cl)c1 | > 50
COc1cc(NC(=O)c2cccc([N+](=O)[O-])c2Cl)ccc1-n1cnc(Cl)c1 | > 50
COc1cc(NC(=O)c2c(F)ccc(C(F)(F)F)c2Cl)ccc1-n1cnc(Cl)c1 | 25 (≈ 55.8 µM)
COc1cc(F)c(C(=O)Nc2ccc(-n3cnc(Cl)c3)c(OC)c2)c(F)c1 | > 50
COc1cc(NC(=O)c2cccs2)ccc1-n1cnc(Cl)c1 | > 50
COc1cc(NC(=O)C2(c3ccc(Cl)cc3)CC2)ccc1-n1cnc(Cl)c1 | 25 (≈ 62.1 µM)
NNC(=O)c1ccncc1 [ISONIAZID] | 12.5 (≈ 91.1 µM)
CO[C@H]1/C=C/O[C@@]2(C)Oc3c(C)c(O)c4c(O)c(c(/C=N/N5CCN(C)CC5)c(O)c4c3C2=O)NC(=O)/C(C)=C\C=C\[C@H](C)[C@H](O)[C@@H](C)[C@@H](O)[C@@H](C)[C@H](OC(C)=O)[C@@H]1C [RIFAMPIN] | 25 (≈ 30.4 µM)
